# In the library only some 2.3% were active in any assay of this set; here they are far more common.
# ADAM10 inh = human ADAM10 inhibitors, primary screen, biochemical, QFRET, HTS | AID 720582, 2013 | Disintegrin and metalloproteinase domain-containing protein 10 (Homo sapiens), O14672 | inhibition, % at 7 µM | recombinant ADAM10, EDANS/DABCYL FRET peptide cleavage, 3 h | hit rate 0.62% among 370,000;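 active = inhibition above a per-campaign cutoff equal to the mean of compounds falling between control-based bounds plus 3 SD, cut at about 20% in these data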
# ADAM17 inh = ADAM17 inhibitors, primary screen, biochemical, QFRET | AID 720648, 2013 | inhibition, % at 6.95 µM | recombinant ADAM17, EDANS/DABCYL FRET peptide cleavage | hit rate 0.83% among 370,000;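 active = inhibition above the mean of compounds lying between control limits plus 3 SD, set per campaign, cut at about 8.5% in these data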
# Target sequence (P78536 215-824 limits assumed): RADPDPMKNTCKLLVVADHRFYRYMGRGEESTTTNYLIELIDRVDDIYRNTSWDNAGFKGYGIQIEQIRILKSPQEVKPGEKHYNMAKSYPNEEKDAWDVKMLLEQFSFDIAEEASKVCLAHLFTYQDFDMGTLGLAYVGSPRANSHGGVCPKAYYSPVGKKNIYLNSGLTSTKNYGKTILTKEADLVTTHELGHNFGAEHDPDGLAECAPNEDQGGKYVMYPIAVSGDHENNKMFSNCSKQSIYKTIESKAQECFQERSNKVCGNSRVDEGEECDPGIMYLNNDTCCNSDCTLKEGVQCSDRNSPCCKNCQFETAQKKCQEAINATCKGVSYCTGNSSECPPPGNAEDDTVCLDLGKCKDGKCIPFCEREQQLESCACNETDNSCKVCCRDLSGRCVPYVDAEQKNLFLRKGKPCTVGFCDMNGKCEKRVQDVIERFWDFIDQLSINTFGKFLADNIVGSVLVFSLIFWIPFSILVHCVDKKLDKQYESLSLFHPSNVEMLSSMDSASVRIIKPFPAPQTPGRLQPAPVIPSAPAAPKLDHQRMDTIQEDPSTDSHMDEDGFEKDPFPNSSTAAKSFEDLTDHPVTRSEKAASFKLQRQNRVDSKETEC
# PLCb3 inh = human PLC-beta3 inhibitors, primary screen, biochemical, fluorescence; Purified PLC-beta3, fluorogenic substrate; 1-phosphatidylinositol 4,5-bisphosphate phosphodiesterase beta-3 (Homo sapiens), Q01970; inhibition, % at 12.2 µM; hit rate 0.18% among 370,000; in the data active = inhibition above about 11%
# Tb MetRS inh = T. brucei MetRS inhibitors, primary screen, biochemical, luminescence | methionyl-tRNA synthetase (Trypanosoma brucei brucei) | purified T. brucei MetRS, ATP depletion, Kinase-Glo luminescence | inhibition, % at 11.9 µM | hit rate 0.4% among 360,000 | AID 624268, 2012;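 active = inhibition above a per-plate cutoff of the control wells' mean inhibition plus 3 SD, cut at about 5.5% in these data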
#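 Dosing: 11.9 µM compound single dose, 0.9% DMSO; Assay system: purified T. brucei MetRS enzyme; Measured by: Kinase-Glo luciferase luminescence reporting remaining unconsumed ATP; Schedule: 15 min plus 2 h at 25 °C.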
# PLCg1 inh = PLC-gamma1 enzyme inhibitors, primary screen, biochemical, fluorescence, purified enzyme; hit rate 0.84% among 370,000; inhibition, % at 12.2 µM; fluorogenic substrate; in the data active = inhibition above about 9.5%
# ADAM10 confirm = human ADAM10 inhibitors, confirmation, biochemical, QFRET, triplicate. hit rate 1% among 2,100. inhibition, % at 6.95 µM. AID 743208, 2013. shares compounds with ADAM10 inh. ADAM10 QFRET peptide cleavage, EDANS fluorescence;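 active = inhibition above about 20% chosen separately for each screening run, limit read from the data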
# ADAM17 ctr = ADAM17 inhibitors, counter-screen for ADAM10 exosite inhibitor project, biochemical, QFRET, high throughput; shares compounds with ADAM10 inh; ADAM17 QFRET peptide cleavage, EDANS fluorescence; inhibition, % at 6.95 µM; hit rate 0.5% among 2,100; AID 743214, 2013;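 active = mean triplicate inhibition above the solvent-only control wells' mean plus 3 SD, cut at about 12% in these data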
# ADAM10 counter = ADAM10 inhibitors, counter-screen for ADAM17 exosite inhibitor project, biochemical, FRET, human ADAM10 | shares compounds with ADAM17 inh | recombinant ADAM10, EDANS/DABCYL FRET peptide cleavage, 3 h | inhibition, % at 6.95 µM | hit rate 47% among 2,900 | AID 743256, 2014;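 active = mean inhibition over the triplicate runs exceeds the activity threshold set in the earlier primary screen, cut at about 20% in these data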
# ADAM17 confirm = ADAM17 inhibitors, hit retest, confirmation, biochemical, QFRET peptide cleavage. shares compounds with ADAM17 inh. recombinant ADAM17, EDANS/DABCYL QFRET peptide cleavage. hit rate 65% among 2,900. inhibition, % at 6.95 µM. AID 743257, 2014;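 active = mean inhibition across replicates above the hit cutoff set in the primary screen, cut at about 8.5% in these data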
# Numbers stand for hits; . = inactive; / = not tested or not shown.
SMILES,ADAM10 inh,ADAM17 inh,PLCb3 inh,Tb MetRS inh,PLCg1 inh,ADAM10 confirm,ADAM17 ctr,ADAM10 counter,ADAM17 confirm
CC(C)Oc1ccc(CNC(=O)CC(c2ccccc2)c2cc(Cl)ccc2O)cc1 (configuration not stated),25,16,.,.,.,.,.,33,16
CCn1nc(C)c(C(=O)Nc2cc(Oc3ccc(Cl)cc3)cc([N+](=O)[O-])c2)c1C,.,12.5,.,.,.,/,/,39.3,17.6
CCCN1CCCCC(NC(=O)c2ccc(-c3ccccc3)cc2)C1=O (configuration not stated),.,.,.,/,.,/,/,/,/
C[C@H](NC(=O)c1nc[nH]c1C(=O)NC(c1ccccc1)c1ccccc1)C(=O)OCc1ccccc1,.,9.3,.,.,.,/,/,.,12
CCCCC[C@@H](C)N1C[C@@H](COCc2ccccc2)Oc2cc(N3CC[C@H](O)C3)ccc2S1(=O)=O,22,9.1,.,.,.,.,.,34,18
N#Cc1ccc(COC(=O)c2ccc(N3CCCC3)c([N+](=O)[O-])c2)cc1,.,.,.,.,.,/,/,/,/
OCCNc1nc(Nc2ccccc2Oc2ccccc2)nc(N2CCCC2)n1,27.4,11.5,.,.,.,.,.,20.9,12.9
COC(=O)[C@]12C[C@H](CC(=O)NCc3ccc(OC)c(OC)c3)C(=O)N(Cc3cccc4ccccc34)C1=C[C@H](C(C)(C)C)O[C@@H]2C,19.9,8.8,.,/,.,.,.,29.0,21.9
CC(C)C[C@H]1COc2cccc(N3CCC[C@H]3CO)c2S(=O)(=O)N1,.,.,.,.,.,/,/,/,/
O=C(NNC(=O)c1cc(-c2ccccc2)nc2ccccc12)Nc1cccc(Cl)c1,25,10,.,.,.,.,.,31,21
O=C(COC(=O)c1cccc(S(=O)(=O)N2CCOCC2)c1)Nc1nc(-c2ccccc2Cl)cs1,37,16,.,.,.,.,.,35,17
C=CCC[C@@H](Cc1ccc(F)cc1)C(=O)OC[C@H](Cc1c[nH]c2ccccc12)NC(=O)[C@H](CC=C)CC(=O)N(CCO)Cc1ccccc1,21,12,.,.,.,.,.,55,27
CC(NC(=O)C(NC(=O)OCc1ccccc1)C(C)O)C(=O)OCc1ccccc1 (configuration not stated),.,.,.,/,.,/,/,/,/
CC(=O)Nc1ccc(S(=O)(=O)NCC2CCN(C(=O)C(=O)c3cc4ccccc4o3)CC2)cc1,.,.,.,/,.,/,/,/,/
CCC(C)NS(=O)(=O)c1ccc(NC(=O)C(Sc2ccccc2)c2ccccc2)cc1 (configuration not stated),41,20,.,.,.,.,.,42,22
COC(=O)c1cc2c(c3c4cc(F)ccc4n(S(=O)(=O)c4ccccc4)c13)C(=O)N(C)C2,.,.,.,/,.,/,/,/,/
Cn1c(=O)c([N+](=O)[O-])c(N2CCSCC2)c2ccccc21,.,.,.,.,.,/,/,/,/
CC(C)(C)OC(=O)N1CCC(N[C@@H](Cc2ccccc2)C(=O)NCCc2c[nH]c3ccccc23)(C(=O)NC2CCCCC2)CC1,24,10,.,/,.,.,.,34,19
CCOCCN1CCN(C(=O)CN2CCCC2=O)CC1,.,.,.,.,.,/,/,/,/
C[C@@H]1CCCCO[C@H](CN(C)S(=O)(=O)c2ccc(F)cc2)[C@@H](C)CN([C@H](C)CO)C(=O)c2cc(NC(=O)Nc3ccc(C(F)(F)F)cc3)ccc2O1,27,8.7,.,.,.,.,.,45,24
CC[C@]12C(=O)N(C)C[C@H]([C@@H]3C(=O)N(Cc4ccccc4)C(=O)[C@@H]31)N2C(=O)c1ccc(F)cc1,.,.,.,.,.,/,/,/,/
Nc1ccc2c(c1)Cc1cc(N)c(Cl)cc1-2,27,12,.,.,.,.,.,.,.
COc1ccc(CNC(=O)c2ccc(-c3c(C)noc3C)c3ccoc23)cc1OC,.,.,.,.,.,/,/,/,/
Cn1cccc1C1CCCN1CC(=O)Nc1ccc(F)c(F)c1F (configuration not stated),.,.,.,.,.,/,/,/,/
COC(=O)[C@]12C[C@H](CC(=O)NCc3cccs3)C(=O)N(Cc3cccc4ccccc34)C1=C[C@H](C(C)C)O[C@@H]2C1CC1,.,.,.,/,.,/,/,/,/
SMILES,ADAM10 inh,ADAM17 inh,PLCb3 inh,Tb MetRS inh,PLCg1 inh,ADAM10 confirm,ADAM17 ctr,ADAM10 counter,ADAM17 confirm
Cc1c(C(=O)N2CCCCC2)oc2ccc(Br)cc12,.,.,.,.,.,/,/,/,/
O=C(c1ccc(-c2nnc(Nc3cccc(Cl)c3)c3ccccc23)cc1)N1C[C@H]2C[C@H](C1)c1cccc(=O)n1C2,.,.,.,.,.,/,/,/,/
O=C(Nc1ccccc1C(F)(F)F)OC1CC2CC1[C@H]1CCCCN1C2 (some centres not stated),.,.,.,/,.,/,/,/,/
COc1ccccc1NC(=O)NNC(=O)C(C)Oc1ccc2ccccc2c1 (configuration not stated),.,.,.,.,.,/,/,/,/
O=C1NC(Cc2ccccc2)c2nc3ccccc3c(=O)n2-c2cc(Cl)ccc21 (configuration not stated),25,17,.,/,.,.,.,23,12
O=C(NCc1cccs1)C1CCN(S(=O)(=O)c2cccs2)CC1,.,.,.,.,.,/,/,/,/
COc1ccc(C(=O)CCC(=O)Nc2cccc(Cl)c2)cc1,.,.,.,.,.,/,/,/,/
Oc1ccc(Cl)cc1-c1cc(-c2cccc(Br)c2)n[nH]1,25,10,.,.,.,.,.,31,17
CC(C)(C)c1ccc(-c2nnc(SCC(=O)Nc3ccc(S(=O)(=O)Nc4nccs4)cc3)n2-c2ccc(Cl)cc2)cc1,27,13,.,/,.,.,.,27,16
CN(Cc1nccn1C)C(=O)CCc1nnc(CCC2CCCCC2)o1,.,.,.,.,.,/,/,/,/
